{"data": "Published values pooled from the literature", "TACR2": "Substance-K receptor (TACR2, Homo sapiens, UniProt P21452)", "PRKCA": "Protein kinase C alpha type (PRKCA, Homo sapiens, UniProt P17252)", "USP8": "Ubiquitin carboxyl-terminal hydrolase 8 (USP8, Homo sapiens, UniProt P40818)", "Dipeptidyl peptidase 8": "Dipeptidyl peptidase 8 (Homo sapiens, UniProt Q6V1X1)", "note": "Compare with care: the assays were run in different laboratories."}
{"SMILES": "c1ccc(C(NCCNC(c2ccccc2)c2ccccc2)c2ccccc2)cc1", "target": "TACR2", "test": "cell-free assay", "conditions": "10 µM", "inhibition [%]": 40}
{"SMILES": "C#Cc1n[nH]c2c(-c3cn([C@@H](C)c4ccccc4)c(=O)[nH]c3=O)cc(F)cc12", "target": "PRKCA", "test": "enzyme activity, inhibitor", "conditions": "0.1 µM", "inhibition [%]": 9.6}
{"SMILES": "Cn1cc(-c2cccc(N3CCc4c(sc5c4CC(C)(C)C5)C3=O)c2CO)cc(Nc2ccncn2)c1=O", "target": "PRKCA", "test": "enzyme activity, inhibitor", "conditions": "1 µM", "inhibition [%]": 5}
{"SMILES": "CCOC(=O)c1ccc(OC(=O)CCCCCNC(=N)N)cc1", "target": "USP8", "test": "enzyme activity, inhibitor", "conditions": "10 µM", "inhibition [%]": 0}
{"SMILES": "C[C@H](C(=O)N[C@H]1COc2ccccc2[C@@H]1S(C)(=O)=O)c1ccc(F)cc1", "target": "TACR2", "test": "cell-free assay", "conditions": "10 µM", "inhibition [%]": -21}
{"SMILES": "COCc1c(-c2cc3cc(C)cc(OC)c3s2)c2c(N)ncnn2c1CN1CCNC(=O)C1", "target": "Nitric oxide synthase 1 (Nos1, Rattus norvegicus, UniProt P29476)", "test": "enzyme activity, inhibitor", "conditions": "10 µM", "inhibition [%]": -8}
{"SMILES": "O=C(Nc1cccnn1)N1CCN([C@@H]2CCOc3cc(C(F)(F)F)ccc32)CC1", "target": "Somatostatin receptor type 4 (SSTR4, Homo sapiens, UniProt P31391)", "test": "ligand displacement", "conditions": "20 µM", "inhibition [%]": 29}
{"SMILES": "COc1cc(Nc2ncc(F)c(Nc3ccc4c(n3)NC(=O)C(C)(C)O4)n2)cc(OC)c1OC", "target": "Cyclin-dependent kinase 11B (CDK11B, Homo sapiens, UniProt P21127)", "test": "binding, competition with immobilised ligand", "conditions": "10 µM", "inhibition [%]": 0}
{"SMILES": "C#Cc1n[nH]c2c(-c3cn(C(C)c4ccccn4)c(=O)[nH]c3=O)cc(F)cc12 (stereo not shown)", "target": "Tyrosine-protein kinase Yes (YES1, Homo sapiens, UniProt P07947)", "test": "enzyme activity, inhibitor", "conditions": "1 µM", "inhibition [%]": -0.2}
{"SMILES": "CCN(CC)CCCC[C@H](NC(=O)[C@H](CC(C)C)NC(=O)[C@H](C)NC(=O)[C@H](Cc1ccccc1)NC(=O)c1ccc(C(C)(C)C)cc1)C(=O)N[C@@H](CO)C(=O)OC", "target": "TACR2", "test": "ligand displacement, radioligand", "conditions": "10 µM", "inhibition [%]": 75}
{"SMILES": "CN(C)C(=O)COC(=O)Cc1ccc(OC(=O)c2ccc(NC(=N)N)cc2)cc1", "target": "USP8", "test": "enzyme activity, inhibitor", "conditions": "10 µM", "inhibition [%]": 0}
{"SMILES": "COc1c2ccoc2cc2oc(=O)ccc12", "target": "Histone deacetylase 8 (HDAC8, Homo sapiens, UniProt Q9BY41)", "test": "enzyme activity, inhibitor", "conditions": "10 µM", "inhibition [%]": 34.4}
{"SMILES": "N#Cc1ccc(NCCNCC(=O)N2N=CCC2C#N)nc1 (stereo not shown)", "target": "Dipeptidyl peptidase 8", "test": "enzyme activity, inhibitor", "conditions": "100 µM", "inhibition [%]": 81}
{"SMILES": "Cn1cc(-c2cc(F)cc(N3CCn4c(cc5c4CCCC5)C3=O)c2CO)cc(Nc2ccc(N3CCN(C4COC4)CC3)cn2)c1=O", "target": "Testis-specific serine/threonine-protein kinase 2 (TSSK2, Homo sapiens, UniProt Q96PF2)", "test": "enzyme activity, inhibitor", "conditions": "0.1 µM", "inhibition [%]": 17}
{"SMILES": "N=C(N)c1ccc2cc(OC(=O)c3ccc(N=C(N)N)cc3)ccc2c1", "target": "Dipeptidyl peptidase 8", "test": "enzyme activity, inhibitor", "conditions": "10 µM", "inhibition [%]": 8}
{"SMILES": "O=C(CNC(=O)c1coc(-c2ccccc2O)n1)Nc1ccccc1", "target": "Histone deacetylase 1 (HDAC1, Homo sapiens, UniProt Q13547)", "test": "enzyme activity, inhibitor", "conditions": "20 µM", "inhibition [%]": 26}
